# From ChEMBL document CHEMBL1146752, “Oxamyl dipeptide caspase inhibitors developed for the treatment of stroke” (Bioorg Med Chem Lett, 2004)
# Assays:
# [1] = test system: SKW 6.4; assay: Inhibitory activity was evaluated against human SKW 6.4 cell line in cellular assay; format: functional, cell-based
# How it was run: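 Cellular assay (Con A; SKW 6.4 cells) run for 24 h at 37 °C. Read-out is IC50 (µM).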
# [2] = test system: Jurkat; assay: Inhibitory activity evaluated against human jurkat cell line in cellular assay; format: functional, cell-based
# How it was run: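 Human Jurkat cells, in an assay where caspase-8 is relevant but other caspases also contribute. Run for 24 h at 37 °C. Read-out is IC50 (µM).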
# [3] = test system: THP-1; assay: Inhibitory activity evaluated against human THP-1 cell line in cellular assay; format: functional, cell-based
# How it was run: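 Human cells (monocytes; THP-1 line) in a caspase-1-dependent cellular assay run for 24 h at 37 °C. Read-out is IC50 (µM).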
# [4] = organism: Rattus norvegicus; assay: Inhibitory activity evaluated against rat Con A embryonic cortical neurons in cellular assay; format: functional
SMILES,IC50 [1],IC50 [2],IC50 [3],IC50 [4]
O=C(O)C[C@H](NC(=O)C1CCC(NC(=O)C(=O)Nc2cccc3ccccc23)C1)C(=O)COc1c(F)c(F)cc(F)c1F (some centres not stated),–,–,930 nM,2500 nM
CC(C)C[C@H](NC(=O)C(=O)Nc1cccc2ccccc12)C(=O)N[C@@H](CC(=O)O)C(=O)COC(=O)c1c(Cl)cccc1Cl,–,1300 nM,–,500 nM
CC(C)[C@H](NC(=O)C(=O)Nc1cccc2ccccc12)C(=O)N[C@@H](CC(=O)O)C(=O)COc1c(F)cccc1F,–,–,480 nM,450 nM
CC(C)C[C@H](NC(=O)C(=O)Nc1cccc2ccccc12)C(=O)N[C@@H](CC(=O)O)C(=O)COc1c(F)cc(F)cc1F,–,535 nM,–,4610 nM
CC(C)[C@H](NC(=O)C(=O)Nc1cccc2ccccc12)C(=O)N[C@@H](CC(=O)O)C(=O)COC(=O)c1c(Cl)cccc1Cl,–,4.3 nM,–,350 nM
COC(=O)c1cc(OCC(=O)[C@H](CC(=O)O)NC(=O)[C@@H](NC(=O)C(=O)Nc2cccc3ccccc23)C(C)C)no1,–,–,280 nM,9000 nM
O=C(O)C[C@H](NC(=O)C(NC(=O)C(=O)Nc1cccc2ccccc12)C1CCCCC1)C(=O)COc1c(F)c(F)cc(F)c1F (some centres not stated),–,–,1440 nM,1500 nM
CC(C)[C@H](NC(=O)C(=O)Nc1cccc2ccccc12)C(=O)N[C@@H](CC(=O)O)C(=O)COc1c(F)cc(F)cc1F,–,5.2 nM,–,300 nM
CC(C)[C@H](NC(=O)C(=O)Nc1cccc2ccccc12)C(=O)N[C@@H](CC(=O)O)C(=O)COc1ccc(-c2ccccc2)cc1,–,–,1120 nM,> 50000 nM
O=C(O)C[C@H](NC(=O)[C@H](Cc1ccccc1)NC(=O)C(=O)Nc1cccc2ccccc12)C(=O)COc1c(F)c(F)cc(F)c1F,–,–,1260 nM,2700 nM
CC(C)[C@H](NC(=O)C(=O)Nc1cccc2ccccc12)C(=O)N[C@@H](CC(=O)O)C(=O)COc1ccc2ccccc2c1,–,–,1930 nM,7300 nM
O=C(O)C[C@H](NC(=O)C1Cc2ccccc2N1C(=O)C(=O)Nc1cccc2ccccc12)C(=O)COc1c(F)c(F)cc(F)c1F (some centres not stated),–,–,22100 nM,50000 nM
CC(C)[C@H](NC(=O)C(=O)Nc1cccc2ccccc12)C(=O)N[C@@H](CC(=O)O)C(=O)COP(C)(=O)c1ccccc1 (some centres not stated),–,–,90 nM,2000 nM
CC(C)[C@H](NC(=O)C(=O)Nc1cccc2ccccc12)C(=O)N[C@@H](CC(=O)O)C(=O)COc1cccc2ccccc12,–,–,3060 nM,2700 nM
O=C(O)C[C@H](NC(=O)C(NC(=O)C(=O)Nc1cccc2ccccc12)c1ccccc1)C(=O)COc1c(F)c(F)cc(F)c1F (some centres not stated),–,–,2770 nM,500 nM
CC(C)C[C@H](NC(=O)C(=O)Nc1cccc2ccccc12)C(=O)N[C@@H](CC(=O)O)C(=O)COc1c(F)c(F)cc(F)c1F,–,2500 nM,–,2580 nM
CC(C)[C@H](NC(=O)C(=O)Nc1cccc2ccccc12)C(=O)N[C@@H](CC(=O)O)C(=O)COc1ccnc(C(F)(F)F)n1,–,–,250 nM,2000 nM
O=C(O)C[C@H](NC(=O)[C@H](CCc1ccccc1)NC(=O)C(=O)Nc1cccc2ccccc12)C(=O)COc1c(F)c(F)cc(F)c1F,–,–,7530 nM,3000 nM
CC(C)[C@H](NC(=O)C(=O)Nc1cccc2ccccc12)C(=O)N[C@@H](CC(=O)O)C(=O)COP(=O)(c1ccccc1)c1ccccc1,–,–,650 nM,650 nM
O=C(O)C[C@H](NC(=O)C1CCCCN1C(=O)C(=O)Nc1cccc2ccccc12)C(=O)COc1c(F)c(F)cc(F)c1F (some centres not stated),–,–,–,16000 nM
CC(C)(C)C(NC(=O)C(=O)Nc1cccc2ccccc12)C(=O)N[C@@H](CC(=O)O)C(=O)COc1c(F)c(F)cc(F)c1F (some centres not stated),–,–,270 nM,2900 nM
CC(C)[C@H](NC(=O)C(=O)Nc1cccc2ccccc12)C(=O)N[C@@H](CC(=O)O)C(=O)COS(=O)c1ccccc1 (some centres not stated),–,–,8300 nM,> 50000 nM
CCCCC(NC(=O)C(=O)Nc1cccc2ccccc12)C(=O)N[C@@H](CC(=O)O)C(=O)COc1c(F)c(F)cc(F)c1F (some centres not stated),–,–,–,1000 nM

# Now from value to compound, other results behind:
IC50 [1],IC50 [2],IC50 [3],SMILES,IC50 [4]
7800 nM,1280 nM,7710 nM,CCCCCCCNC(=O)C(=O)N[C@H](C(=O)N[C@@H](CC(=O)O)C(=O)COc1c(F)c(F)cc(F)c1F)C(C)C,7000 nM
–,6.1 nM,–,CC(C)[C@H](NC(=O)C(=O)Nc1cccc2ccccc12)C(=O)N[C@@H](CC(=O)O)C(=O)COc1c(F)c(F)cc(F)c1F,550 nM
1870 nM,17 nM,2640 nM,CC(C)[C@H](NC(=O)C(=O)Nc1cc(C(C)(C)C)ccc1C(C)(C)C)C(=O)N[C@@H](CC(=O)O)C(=O)COc1c(F)c(F)cc(F)c1F,2000 nM
1040 nM,110 nM,1230 nM,CNC(=O)C(=O)N[C@H](C(=O)N[C@@H](CC(=O)O)C(=O)COc1c(F)c(F)cc(F)c1F)C(C)C,7000 nM
910 nM,77.1 nM,570 nM,CC(C)[C@H](NC(=O)C(=O)NCc1ccccc1)C(=O)N[C@@H](CC(=O)O)C(=O)COc1c(F)c(F)cc(F)c1F,1500 nM
380 nM,0.7 nM,700 nM,CC(C)[C@H](NC(=O)C(=O)Nc1ccc2ccccc2c1)C(=O)N[C@@H](CC(=O)O)C(=O)COc1c(F)c(F)cc(F)c1F,3280 nM
2000 nM,1150 nM,1850 nM,CC(C)[C@H](NC(=O)C(=O)Nc1cccc(Oc2ccccc2)c1)C(=O)N[C@@H](CC(=O)O)C(=O)COc1c(F)c(F)cc(F)c1F,1100 nM
410 nM,220 nM,1050 nM,CC(C)[C@H](NC(=O)C(=O)Nc1c(Cl)c(Cl)cc(Cl)c1Cl)C(=O)N[C@@H](CC(=O)O)C(=O)COc1c(F)c(F)cc(F)c1F,660 nM
1070 nM,175 nM,1100 nM,CC(C)[C@H](NC(=O)C(=O)Nc1cccc2c1CCCC2)C(=O)N[C@@H](CC(=O)O)C(=O)COc1c(F)c(F)cc(F)c1F,2000 nM
110 nM,16 nM,160 nM,CC(C)[C@H](NC(=O)C(=O)Nc1ccccc1Cl)C(=O)N[C@@H](CC(=O)O)C(=O)COc1c(F)c(F)cc(F)c1F,300 nM
–,> 200000 nM,170 nM,CC(C)[C@H](NC(=O)C(=O)NC(c1ccccc1)c1ccccc1)C(=O)N[C@@H](CC(=O)O)C(=O)COc1c(F)c(F)cc(F)c1F,7300 nM
> 100000 nM,> 100000 nM,–,CC(C)[C@H](NC(=O)C(=O)N(C)c1cccc2ccccc12)C(=O)N[C@@H](CC(=O)O)C(=O)COc1c(F)c(F)cc(F)c1F,> 50000 nM
580 nM,110 nM,270 nM,CC(C)[C@H](NC(=O)C(=O)Nc1c(F)cc(F)c(F)c1F)C(=O)N[C@@H](CC(=O)O)C(=O)COc1c(F)c(F)cc(F)c1F,2100 nM
14000 nM,390 nM,470 nM,CC(C)[C@H](NC(=O)C(=O)Nc1c(F)c(F)c(F)c(F)c1F)C(=O)N[C@@H](CC(=O)O)C(=O)COc1c(F)c(F)cc(F)c1F,2900 nM
–,30800 nM,> 32000 nM,CC(C)[C@H](NC(=O)C(=O)NOCc1ccccc1)C(=O)N[C@@H](CC(=O)O)C(=O)COc1c(F)c(F)cc(F)c1F,15000 nM
–,356 nM,540 nM,CC(C)[C@H](NC(=O)C(=O)Nc1ccccc1Br)C(=O)N[C@@H](CC(=O)O)C(=O)COc1c(F)c(F)cc(F)c1F,400 nM
